Assay results taken from article PMC6531046 (Bioorganic & medicinal chemistry, 2019).
“Also recorded” adds a separate entry of the source.

What was measured:
[1] = system: T. b. brucei Lister 427 cells; conditions: earlier study, cited from earlier work
tubulin = tubulin (Trypanosoma brucei rhodesiense, UniProt P04106+P04107); experiment: Tubulin polymerization in T. brucei cells; assay type: cell-based; conditions: 12 h treatment, different doses, western blot vs DMSO
Method in brief: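 Bloodstream-form T. b. brucei Lister 427 (HMI-9, 10% FBS, 37°C, 7.5% CO2) treated 12 h with varying doses in 0.5% DMSO; washed in TDB with protease inhibitors, lysed 5 min at 4°C in Pipes pH 6.8/EGTA/MgCl2/0.15% Triton X-100/glycerol; 15,000 g 30 min spin separated soluble (non-polymerized) supernatant from pellet, RIPA-boiled (polymerized). Equal cell-equivalent fractions blotted with anti-tubulin antibody.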

[2] = system: T. b. brucei Lister 427 cells; experiment: T. brucei cell viability analysis; assay type: cell-based, Trypanosoma brucei brucei; conditions: IC50 mammalian cells / IC50 T. brucei
Method in brief: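 Index is mammalian-cell IC50 divided by T. brucei IC50. Parasite arm: bloodstream-form Lister 427 in HMI-9/10% FBS, 37°C, 7.5% CO2; 5,000 cells, compound with 0.1% DMSO, 48 h; MTS 3 h, A490. Mammalian arm: HEK293 or RAW264.7 in RPMI1640/10% FBS, 3000 cells seeded 24 h, compound 48 h; MTT 3 h, A570. Quadruplicates normalized, dose–response fitted.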

Chain of tubulin (P04107 whole entry): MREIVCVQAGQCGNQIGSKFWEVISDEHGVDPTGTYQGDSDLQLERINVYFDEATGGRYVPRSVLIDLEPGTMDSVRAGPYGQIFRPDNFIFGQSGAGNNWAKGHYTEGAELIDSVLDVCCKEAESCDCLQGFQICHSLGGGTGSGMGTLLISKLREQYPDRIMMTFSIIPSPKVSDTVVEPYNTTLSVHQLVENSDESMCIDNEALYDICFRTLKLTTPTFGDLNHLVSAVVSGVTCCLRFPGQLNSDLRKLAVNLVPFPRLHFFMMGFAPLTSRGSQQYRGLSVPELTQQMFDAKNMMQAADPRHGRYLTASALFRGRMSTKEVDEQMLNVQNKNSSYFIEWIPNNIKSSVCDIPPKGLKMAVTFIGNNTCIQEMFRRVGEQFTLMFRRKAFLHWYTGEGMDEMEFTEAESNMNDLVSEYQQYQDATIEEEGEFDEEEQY
Chain of tubulin (P04106 whole entry): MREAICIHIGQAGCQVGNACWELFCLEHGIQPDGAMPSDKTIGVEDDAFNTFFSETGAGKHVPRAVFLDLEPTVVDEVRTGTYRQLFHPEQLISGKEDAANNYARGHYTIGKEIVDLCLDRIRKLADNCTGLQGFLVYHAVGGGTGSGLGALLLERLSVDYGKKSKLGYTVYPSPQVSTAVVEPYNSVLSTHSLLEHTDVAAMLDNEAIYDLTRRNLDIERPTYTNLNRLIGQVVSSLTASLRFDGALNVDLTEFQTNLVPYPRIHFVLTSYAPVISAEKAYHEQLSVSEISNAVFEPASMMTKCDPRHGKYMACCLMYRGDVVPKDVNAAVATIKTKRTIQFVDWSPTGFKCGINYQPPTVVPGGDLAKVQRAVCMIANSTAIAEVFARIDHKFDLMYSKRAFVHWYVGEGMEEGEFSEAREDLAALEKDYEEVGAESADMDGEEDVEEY

SMILES	selectivity index ([1]; IC50 human cell growth / IC50 T. brucei cell growth)	IC50 to inhibit trypanosomal cell proliferation [1] [nM]	effect on tubulin polymerization in T. brucei cells (tubulin)	selectivity index (mammalian cell line not given) [2]
Cc1cc(NC(=O)c2cc(C(F)(F)F)cc(C(F)(F)F)c2)ccc1NS(=O)(=O)C(F)(F)F [Compound 15, N-(3-Methyl-4-Trifluoromethanesulfonylamino-Phenyl)-3,5-Bis-Trifluoromethyl-Benzamide]	around 7000	70	–	–
Cc1cc(NC(=O)c2cc(C(F)(F)F)cc(C(F)(F)F)c2)ccc1NS(C)(=O)=O [Compound 5, N-(4-(Methylsulfonamido)-3-Methylphenyl)-3,5-Bis(Trifluoromethyl)Benzamide]	–	–	profound effect on tubulin function; also recorded: decreased the amount of polymerized tubulin in a dose-dependent manner; also recorded: inhibit the tubulin polymerization in T. brucei cells	above 50
N#Cc1ccc(C(=O)Nc2ccc(NS(=O)(=O)C(F)(F)F)c(F)c2)cc1 [Compound 57, 4-Cyano-N-(3-Fluoro-4-(Trifluoromethylsulfonamido)Phenyl)Benzamide]	–	–	decreased the amount of polymerized tubulin in a dose-dependent manner; also recorded: inhibit the tubulin polymerization in T. brucei cells	–
CCS(=O)(=O)Nc1ccc(NC(=O)c2ccc(Cl)c([N+](=O)[O-])c2)cc1Cl [Compound 39, 4-Chloro-N-(3-Chloro-4-(Ethylsulfonamido)-Phenyl)-3-Nitrobenzamide]	–	–	–	below 50
CCS(=O)(=O)Nc1ccc(NC(=O)c2cc(C(F)(F)F)cc(C(F)(F)F)c2)cc1Cl [Compound 40, N-(3-Chloro-4-(Ethylsulfonamido)Phenyl)-3,5-Bis(Trifluoromethyl)Benzamide]	–	–	–	below 50
